Assay outcomes from PubChem BioAssay.
This is a sample that favours compounds with a hit; in the whole collection about 2.3% have one here.
TRPC6 act: mouse TRPC6 channel activation; B-score at 10 µM; 0.13% of 310,000 active; HEK293-TRPC6 membrane potential dye fluorescence; stronger effect = higher value; AID 2550; Q61143;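 active = B-score of the integrated fluorescence ratio above library mean plus 3 SD, and starting fluorescence ratio within library mean plus 5 SD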;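 also: higher score means more depolarization so channel activation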
Target sequence (Q61143 whole entry, looked up): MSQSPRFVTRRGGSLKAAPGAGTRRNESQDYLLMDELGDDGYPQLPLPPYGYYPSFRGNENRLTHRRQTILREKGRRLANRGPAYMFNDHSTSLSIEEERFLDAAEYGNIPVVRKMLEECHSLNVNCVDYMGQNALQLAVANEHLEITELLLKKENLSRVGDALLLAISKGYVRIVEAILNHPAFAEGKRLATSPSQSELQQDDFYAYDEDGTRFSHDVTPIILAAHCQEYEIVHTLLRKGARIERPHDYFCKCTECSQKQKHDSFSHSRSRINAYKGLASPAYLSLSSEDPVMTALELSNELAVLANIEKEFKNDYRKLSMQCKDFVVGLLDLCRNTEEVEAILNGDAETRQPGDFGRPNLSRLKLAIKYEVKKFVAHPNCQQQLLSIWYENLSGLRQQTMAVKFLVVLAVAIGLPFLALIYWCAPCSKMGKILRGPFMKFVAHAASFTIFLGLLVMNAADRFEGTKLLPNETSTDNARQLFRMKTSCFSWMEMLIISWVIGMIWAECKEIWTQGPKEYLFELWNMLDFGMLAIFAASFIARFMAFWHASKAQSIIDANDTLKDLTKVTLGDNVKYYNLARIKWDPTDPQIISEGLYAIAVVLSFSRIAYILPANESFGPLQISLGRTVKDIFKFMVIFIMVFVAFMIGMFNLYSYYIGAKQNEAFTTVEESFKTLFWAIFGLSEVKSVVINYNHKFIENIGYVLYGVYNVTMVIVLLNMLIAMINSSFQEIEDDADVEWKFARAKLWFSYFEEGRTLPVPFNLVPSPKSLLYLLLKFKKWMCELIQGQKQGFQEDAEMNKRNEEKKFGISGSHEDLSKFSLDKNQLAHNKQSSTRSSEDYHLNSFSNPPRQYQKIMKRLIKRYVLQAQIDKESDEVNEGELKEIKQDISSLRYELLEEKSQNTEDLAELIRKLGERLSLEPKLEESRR
TRPC4 act: opens the mouse TRPC4 cation channel | Q9QUQ5 | HEK293 TRPC4beta/mu-opioid, Fluo4 calcium fluorescence; stronger effect = higher value | 0.49% of 310,000 active | B-score at 10 µM;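 active = B-score above 5 SD of library B-scores, and initial fluorescence ratio not above library mean plus 5 SD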;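 also: positive B-score marks a calcium rise read as TRPC4 activation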
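system = HEK293 cells stably co-expressing mouse TRPC4beta and mu-opioid receptor | schedule = Fluo4 dye loading 45 min at room temperature, 110 s recording | measure = B-scored integrated calcium fluorescence ratio | signal = Fluo4 calcium-sensitive dye fluorescence, kinetic, 1 Hz baseline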
TRPC6 inh: inhibitors of mouse TRPC6 channel. 1.1% of 310,000 active. AID 2553. Q61143. HEK293-TRPC6, membrane potential dye, ACh-evoked depolarization; stronger effect = lower value. B-score at 10 µM;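 active = B-score under library mean minus 3 SD, initial fluorescence not abnormally high, positive integrated signal ratio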;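 also: B-score derived from integrated fluorescence ratio over the kinetic read; more negative B-score means stronger inhibition of depolarization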
TRPC4 potent: allosterically enhances the mouse TRPC4 cation channel; HEK293 TRPC4beta/mu-opioid, DAMGO EC20, Fluo-4 Ca2+ flux; stronger effect = higher value; B-score at 10 µM; 0.42% of 310,000 active;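 active = B-score of calcium response area above 5 SD of library B-scores, with initial fluorescence ratio within 5 SD of library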;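 also: B-score of integrated fluorescence ratio over time as area under calcium response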
TRPC4 block: TRPC4 (mouse) channel inhibition; Q9QUQ5; HEK293 TRPC4beta/mu-opioid, DAMGO-evoked Fluo4 calcium flux; stronger effect = lower value; B-score at 10 µM; 0.39% of 300,000 active;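 active = B-score over 3 SD under the library average, no early fluorescence shift, positive overall ratio signal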
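Test system – stable TRPC4beta/mu-opioid receptor HEK293 cells · Probe or stimulus – DAMGO, a submaximal dose followed by a maximal one · Dosing – one concentration per compound · Signal – Fluo4 calcium fluorescence by kinetic imaging, 5 s 1 Hz baseline · Evaluation – per-well B score of integrated baseline-normalized Fluo4 ratio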
Starred values were filed as active, the others as inactive.

`N#Cc1c(-c2ccccc2)nc(SCC(=O)NC2CCCCC2)[nH]c1=O` gave TRPC6 act inactive, TRPC4 act inactive, TRPC6 inh inactive, TRPC4 potent inactive and TRPC4 block inactive.
O=C(NCC(c1cccs1)N1CCOCC1)c1ccc(Cl)c([N+](=O)[O-])c1 (stereo not given) was read as TRPC6 act inactive, TRPC4 act 90*, TRPC6 inh inactive, TRPC4 potent inactive and TRPC4 block inactive.
`Cc1ccccc1CSCC(=O)Nc1c(C)n(C)n(-c2ccccc2)c1=O` gave TRPC6 act inactive, TRPC4 act inactive, TRPC6 inh inactive, TRPC4 potent inactive and TRPC4 block inactive.
`CC(C)C1NC(C(=O)O)Cc2c1[nH]c1ccccc21` (stereo not given) gave TRPC6 act inactive, TRPC4 act inactive, TRPC6 inh inactive, TRPC4 potent inactive and TRPC4 block -7*.
`CCCN(CCC)CCCNC(=O)c1cc2c(=O)n(CC)c3ccccc3c2s1` gave TRPC6 act inactive, TRPC4 act 50*, TRPC6 inh inactive, TRPC4 potent inactive and TRPC4 block inactive.
`CCCCN(CC)CCNC(=O)CCC(=O)Nc1ccc2nc(N3CCN(C)CC3)cc(C)c2c1` gave TRPC6 act inactive, TRPC4 act 118*, TRPC6 inh inactive, TRPC4 potent inactive and TRPC4 block inactive.
`O=C(Nc1cccnc1)C(Cc1ccccc1)n1cccc1` (stereo not given) gave TRPC6 act inactive, TRPC4 act inactive, TRPC6 inh inactive, TRPC4 potent inactive and TRPC4 block inactive.
Screening CCN1CCN(c2c(Cl)cccc2NC(=O)c2cc3ccccc3o2)CC1 returned TRPC6 act inactive, TRPC4 act inactive, TRPC6 inh inactive, TRPC4 potent 23* and TRPC4 block inactive.
Screening CCOC(=O)C1(CCc2ccccc2)CCN(Cc2ccc(O)cc2)CC1 returned TRPC6 act inactive, TRPC4 act 49*, TRPC6 inh inactive, TRPC4 potent inactive and TRPC4 block -6*.
Cc1ccc(NC(=O)CN(C)C(=O)c2cccnc2Nc2cccc(C(F)(F)F)c2)cc1 was read as TRPC6 act inactive, TRPC4 act inactive, TRPC6 inh inactive, TRPC4 potent inactive and TRPC4 block inactive.
Screening Clc1cc(Br)ccc1OCCn1ccnc1 returned TRPC6 act inactive, TRPC4 act 84*, TRPC6 inh inactive, TRPC4 potent inactive and TRPC4 block -6*.
For Nc1cc2c3c(cccc3c1)C(=O)N(CCN1CCCC1)C2=O the results were TRPC6 act inactive, TRPC4 act inactive, TRPC6 inh inactive, TRPC4 potent inactive and TRPC4 block inactive.
CCN(C(=O)c1cnc(NC(C)C)cc1C(F)(F)F)c1ccc(Cl)cc1Cl was read as TRPC6 act inactive, TRPC4 act inactive, TRPC6 inh inactive, TRPC4 potent inactive and TRPC4 block -6*.
CN(C)CCOc1cc(Cl)cc(Cl)c1 was read as TRPC6 act inactive, TRPC4 act inactive, TRPC6 inh inactive, TRPC4 potent 26* and TRPC4 block inactive.
Screening COCCCN1CC(=O)N2C(c3ccccc3)c3[nH]c4ccccc4c3C[C@H]2C1=O (stereo not given in full) returned TRPC6 act inactive, TRPC4 act inactive, TRPC6 inh inactive, TRPC4 potent inactive and TRPC4 block inactive.
O=C(c1ccc2c(c1)OCO2)C1CCCN(Cc2ccccc2OC(F)F)C1 (stereo not given) was read as TRPC6 act inactive, TRPC4 act inactive, TRPC6 inh inactive, TRPC4 potent inactive and TRPC4 block -7*.
Screening O=C(CSc1nnc(-c2ccco2)n1-c1ccccc1Cl)Nc1cccc(C(=O)O)c1 returned TRPC6 act inactive, TRPC4 act inactive, TRPC6 inh inactive, TRPC4 potent inactive and TRPC4 block inactive.
For CCCS(=O)(=O)c1nc(S(=O)(=O)c2ccc(C)cc2)c(NCCCN2CCCC2=O)s1 the results were TRPC6 act inactive, TRPC4 act inactive, TRPC6 inh inactive, TRPC4 potent inactive and TRPC4 block inactive.
Screening Fc1ccc(-c2nn(-c3ccccc3)cc2CNCc2ccccc2)cc1 returned TRPC6 act inactive, TRPC4 act 96*, TRPC6 inh inactive, TRPC4 potent inactive and TRPC4 block inactive.
CCN(CC)CC(=O)N1c2ccccc2Sc2ccccc21 was read as TRPC6 act inactive, TRPC4 act inactive, TRPC6 inh inactive, TRPC4 potent inactive and TRPC4 block inactive.
COCCSc1ccccc1C(=O)N1CCN(c2ccccc2)CC1 was read as TRPC6 act inactive, TRPC4 act inactive, TRPC6 inh inactive, TRPC4 potent inactive and TRPC4 block inactive.
N#Cc1ccc(-c2ccccc2)nc1SCCN1CCOCC1 was read as TRPC6 act inactive, TRPC4 act inactive, TRPC6 inh inactive, TRPC4 potent 20* and TRPC4 block inactive.
Cc1ccc(OCCn2c(C)nc3ccccc32)cc1 was read as TRPC6 act inactive, TRPC4 act inactive, TRPC6 inh inactive, TRPC4 potent inactive and TRPC4 block -6*.
For CC(C)N(CC#CC(O)(c1ccccc1)c1ccccc1)CCO the results were TRPC6 act inactive, TRPC4 act inactive, TRPC6 inh inactive, TRPC4 potent inactive and TRPC4 block inactive.
`CC(=O)Nc1ccccc1C(=O)N1CCN(Cc2ccccc2)CC1` gave TRPC6 act inactive, TRPC4 act inactive, TRPC6 inh inactive, TRPC4 potent inactive and TRPC4 block inactive.
`CCNc1cc2n(c(=O)n1)CCc1cc(OC)c(OC)cc1-2` gave TRPC6 act inactive, TRPC4 act inactive, TRPC6 inh inactive, TRPC4 potent inactive and TRPC4 block inactive.
`O=c1c2[nH]c3ccccc3c2ncn1C1CCCCC1` gave TRPC6 act inactive, TRPC4 act inactive, TRPC6 inh inactive, TRPC4 potent inactive and TRPC4 block inactive.
For Cc1cc(C(C)(C)C)cc(S(=O)(=O)Nc2cccc(C(=O)O)c2)c1C the results were TRPC6 act inactive, TRPC4 act inactive, TRPC6 inh inactive, TRPC4 potent 16* and TRPC4 block inactive.
Screening COc1ccc(-n2c(O)c(/C=N/NS(=O)(=O)c3ccc(C)c([N+](=O)[O-])c3)c3ccccc3c2=O)cc1OC returned TRPC6 act inactive, TRPC4 act 56*, TRPC6 inh inactive, TRPC4 potent inactive and TRPC4 block inactive.
Screening COc1ccc(CCC(C)NCc2cccc(Br)c2)cc1 (stereo not given) returned TRPC6 act inactive, TRPC4 act inactive, TRPC6 inh inactive, TRPC4 potent inactive and TRPC4 block inactive.
